From ChEMBL document CHEMBL4513216, “Probing the Open Global Health Chemical Diversity Library for Multistage-Active Starting Points for Next-Generation Antimalarials” (ACS Infect Dis, 2020)

Test: Toxicity liver stage against HepG2, at 10uM
Format: cell-based
Set-up: test concentration 10 uM, cell line HepG2-A16-CD81EGFP
Settings: human, HepG2-A16-CD81EGFP cells; read-out: INHIBITION
How it was run: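 Uninfected HepG2-A16-CD81EGFP cells, 3 × 10^3 per well, 1536-well, plated on prespotted compound at 10 μM final, parasite-free screening media added to match infected plates; puromycin 10 μM positive, DMSO 0.5% negative; run in parallel with 48 h PbLuc assay at 37 °C, 5% CO2; viability by CellTiter-Glo luminescence, normalized to controls.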

| Structure (SMILES) | cytotoxicity at 10 µM [%] |
| --- | --- |
| CN1CCN(S(=O)(=O)c2cccc(S(=O)(=O)C3CCS(=O)(=O)C3)c2)CC1 (stereo unspecified) | 6.29 |
| COc1ccc2c(ccn2CCC(=O)Nc2n[nH]c(CC(C)C)n2)c1 | 8.29 |
| O=C(NCC(O)(c1ccco1)C1CC1)c1c(F)cccc1Cl (stereo unspecified) | -2.69 |
| CCN1CC2(CC1=O)CN(C(=O)C(C)C)CCN(S(C)(=O)=O)C2 (stereo unspecified) | -4.54 |
| O=C(C1CCOCC1)N1C[C@@H]2OCCN(CCN3CCCC3)[C@@H]2C1 | -3.83 |
| CC(=O)NCC(=O)N1Cc2nc(COCc3csc(C)n3)oc2C1 | 0.503 |
| Cc1nc(-c2noc3ccc(C(=O)NCCN4CCOCC4)cc23)cs1 | 4.19 |
| CC(C)Cc1nnc2sc(-c3cc(C(C)C)n[nH]3)nn12 | 8.08 |
| CNc1nc2c(s1)C(c1ccccc1F)CC(=O)N2 (stereo unspecified) | 4.43 |
| O=C(O)CCC(=O)Nc1nn(Cc2ccc(F)cc2)cc1Cl | 13.8 |
| Cc1nn(COc2cccc(F)c2)c(C)c1NC(=O)C1CC1 | 5.62 |
| COc1ccccc1CNC(=O)c1[nH]ncc1Cl | 1.72 |
| O=C(CO)N1CCC(c2cncc(-c3cccc(Cl)c3)n2)CC1 | -0.105 |
| Cc1ccc(Nc2nccc(C3CN(CC(N)=O)C3)n2)nc1 | -1.91 |
| Clc1ccc(CN2CCC3(CC2)CC(c2cccnc2)=NO3)cc1 | 17.5 |
| O=C(Nc1ccccc1)N1CCn2c(nnc2C2CCCN2)C1 (stereo unspecified) | 2.91 |
| O=C1Nc2ccccc2CN(CC2CC2)C12CCNC2 (stereo unspecified) | 6.09 |
| Cc1c(C(=O)N2CCS(=O)(=O)CC2)nnn1-c1ccc2ncccc2c1 | -5.82 |
| Cc1ccnc(N2CCCC(c3nncn3C3CC3)C2)n1 (stereo unspecified) | -5.45 |
| Cc1ccc(C(=O)OC(C)Cn2cccn2)c(=O)[nH]1 (stereo unspecified) | 3.35 |
| COC(=O)CSCc1noc(-c2ccc(Cl)cc2)n1 | 1.94 |
| Cn1cc(C(=O)Nc2ccc(CN3CCOCC3)cn2)cn1 | 6.95 |
| CC(C)OCCNC1(c2ccc(F)cc2)CCOCC1 | -4.78 |

| Structure (SMILES) | cytotoxicity at 10 µM [%] |
| --- | --- |
| COc1ccc(CNC(=O)N(C)CC(C)(C)O)cc1OC | 6.89 |
| CCc1nc2n(n1)CC(NCc1nc(C)c(C)o1)CC2 (stereo unspecified) | -11 |
| Cc1nn(C)cc1C(=O)NC(CC(C)C)C(=O)Nc1cc[nH]n1 (stereo unspecified) | -2.33 |
| CCCn1cc(NC(=O)c2ccc(N(C)CC)cc2)ccc1=O | -0.704 |
| O=C(C1SCCc2sccc21)N1CCN(CC(F)F)CC1 (stereo unspecified) | -4.5 |
| CN(C)C(=O)c1cccc(NC(=O)CN2CCCCC2C2OCCO2)c1 (stereo unspecified) | -6.95 |
| CCOc1ccc(CNC(C)c2cccc(S(=O)(=O)NC)c2)cc1 (stereo unspecified) | 16.1 |
| Cc1cc2n(n1)CC(CNC1CCN(C(=O)C3CC3)CC1)CN2 (stereo unspecified) | 5.17 |
| CC(C)(C)S(=O)(=O)CCNC(=O)c1cnc(-c2ccccc2)nc1 | 2.92 |
| COc1ccc(CC(=O)NC2CCc3nc(C)cn3C2)cc1 (stereo unspecified) | 9.55 |
| COCCN(CC(C)C)C(=O)c1cccc(Nc2cnccn2)c1 | -9.59 |
| CC(C#N)CNS(=O)(=O)c1ccc(Br)c(F)c1 (stereo unspecified) | -12.3 |
| CN1CC(Nc2nc3c(cnn3C(C)(C)C)c(=O)[nH]2)CCC1=O (stereo unspecified) | -4.26 |
| COCC(O)CN(C)c1ccnc2cc(Br)ccc12 (stereo unspecified) | 5.02 |
| CCNc1cc2c(nn1)CCN(C(=O)c1cc3ccccc3[nH]c1=O)C2 | -1.41 |
| Cc1occc1CNC(=O)C1CCCN1C(=O)C1CC1 (stereo unspecified) | 7.98 |
| CO[C@H]1CN(C(=O)c2cc3ccccc3[nH]2)CC[C@H]1N | 11 |
| c1cc2c(cc1Cn1cc(C3CCOC3)nn1)CCCO2 (stereo unspecified) | 2.03 |
| c1ccc(CN2CCc3ncnc(N4CCCC4)c3CC2)nc1 | -8.35 |
| O[C@@H]1CCN(CC2CCOC2)[C@H]1Cc1ccccc1 (stereo partly specified) | -7.98 |
| CN1C[C@@H](COCC2CC2)[C@H]2CCN(Cc3ccco3)CC[C@H]2C1=O | -4.6 |
| Cc1ncnc2c1CCN(C(=O)CN(C)C)CC2 | 0.964 |
| c1csc(CN2Cc3[nH]nc(COCC4CC4)c3C2)c1 | 6.22 |
